CSN deneddyl inh: blocks human CSN-mediated cullin deneddylation; inhibition, % at 12.5 µM; Q92905; actives 0.38% (n = 360,000); Purified CSN, SCF-Nedd8-OG deneddylation, fluorescence polarization;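 active = pattern-corrected inhibition above about 35%, with an unprinted fluorescence ratio check between 0.5 and 1.5, limit read from the data, passing the limit was not always enough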
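Material: purified human Csn5 enzyme expressed in HEK293T cells / Medium: Tris buffer pH 7.5, NaCl, DTT, Tween-20, trehalose, ovalbumin / Compound dosing: 12.5 µM single point / Schedule: 90 min incubation of compound, enzyme and substrate at room temperature / Signal: fluorescence polarization of the substrate / Control set: no-enzyme wells high, enzyme-with-substrate wells low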
HNF4A DNA FP: change in binding of human HNF4 alpha to DNA; P41235; HNF4a-FITC DNA binding, fluorescence polarization, 1 h; activity change, % at 10 µM; actives 0.3% (n = 360,000); in the data active = activity change above about 30%, passing the limit was not always enough
Rtt109 Vps75: C. albicans Rtt109 histone acetyltransferase inhibition; purified Rtt109/Vps75, ThioGlo CoA-SH fluorescence, 4 h; inhibition, % at 34.9 µM; actives 0.16% (n = 330,000);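 active = inhibition of at least 50% in every replicate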
Target sequence (Q5AAJ8 whole entry, looked up): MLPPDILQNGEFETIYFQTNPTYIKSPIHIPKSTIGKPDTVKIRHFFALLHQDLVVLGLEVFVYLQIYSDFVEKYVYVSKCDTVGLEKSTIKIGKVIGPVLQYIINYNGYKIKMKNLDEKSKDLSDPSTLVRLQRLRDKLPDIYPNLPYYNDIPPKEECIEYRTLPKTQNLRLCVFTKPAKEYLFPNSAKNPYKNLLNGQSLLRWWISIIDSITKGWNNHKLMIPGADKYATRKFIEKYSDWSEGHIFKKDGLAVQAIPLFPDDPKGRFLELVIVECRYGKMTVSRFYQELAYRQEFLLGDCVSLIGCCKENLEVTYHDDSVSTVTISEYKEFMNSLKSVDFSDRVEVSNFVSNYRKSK
TPT1 inh: blocks Candida albicans tRNA 2'-phosphotransferase; recombinant caTPT1, FP RNA substrate dephosphorylation; inhibition, % at 5 µM; actives 0.81% (n = 300,000);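 active = inhibition above the mean of all tested compounds plus 3 SD, set per screening campaign, cut at about 24% in these data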
Large screens that a line does not name were inactive. Compounds with a hit are over-represented: about 1.2% of the library has one in this group of screens.

O=[N+]([O-])c1cc(C(F)(F)F)ccc1NCCCN1CCOCC1	none
CCCCCC[N+](C)(C)CC/C=C1/c2ccccc2Sc2ccc(Cl)cc21	Rtt109 Vps75 73.4
C=CCn1c(=O)c(C(=O)Nc2ccccc2S(N)(=O)=O)c(O)c2ccccc21	CSN deneddyl inh 93.2
CC(C)n1nnnc1SCC(=O)N1N=C(c2cccs2)CC1c1cccs1 (centres undefined)	none (no result: TPT1 inh)
Cc1ccc(S(=O)(=O)NC(=O)Nc2ccc(Cl)cn2)cc1	none
CCOC(=O)C(C)N1C(=O)S/C(=C/c2ccc3c(c2)n(C)c(=O)n3C)C1=O (centres undefined)	Rtt109 Vps75 54
O=S(=O)(NN1CCOCC1)c1ccc(Br)cc1	Rtt109 Vps75 53
Cc1ccc(S(=O)(=O)N2CCCCC2C(=O)N(C)c2ccccc2)cc1 (centres undefined)	none
COc1cc(CNCCc2ccccc2)ccc1OCC(=O)NC(C)(C)C	CSN deneddyl inh 106.2
COC(=O)c1c(/N=C/NOCc2ccc(Cl)cc2)sc2c1CCN(c1ncc(C(F)(F)F)cc1Cl)C2	CSN deneddyl inh 36.7
Cc1c(NC2=NC3(CCCCC3)Cc3ccccc32)c(=O)n(-c2ccccc2)n1C	none
COc1ccc(/C=C/C(=O)O)cc1S(=O)(=O)NCc1ccco1	Rtt109 Vps75 50.2
CC(C)c1nnc(NC(=O)CCC(=O)NCc2cccs2)s1	Rtt109 Vps75 53
COc1ccc(Cl)cc1NC(=O)CSc1nc2[nH]ncc2c(=O)[nH]1	none (no result: Rtt109 Vps75, TPT1 inh)
CCc1ccc(NC(=S)Nc2cccc3cnccc23)cc1	CSN deneddyl inh 38
COc1ccc(N2CC(C(=O)Nc3ccccc3C(=O)NC3CC3)CC2=O)cc1 (centres undefined)	none
CCNC(=O)C1CCCN(C(=O)c2ccc(C(=O)OC)cc2)CC1 (centres undefined)	none (no result: Rtt109 Vps75, TPT1 inh)
CCCCCCc1cc2cc(S(=O)(=O)c3ccc(F)cc3)c(=O)oc2cc1O	none
CCCCc1ccc(-c2csc(/C(C#N)=C/c3ccc(C)o3)n2)cc1	CSN deneddyl inh 40.8, HNF4A DNA FP 42.4
O=C(Nc1ccc(-c2ccc3nncn3n2)cc1)c1ccc(Br)o1	CSN deneddyl inh 64
Cc1ccc(C(=O)NCC(=O)OCC(=O)NC(C)C2CC3CCC2C3)cc1 (centres undefined)	Rtt109 Vps75 51 (no result: TPT1 inh)
O=C(C[n+]1ccc(CCSc2ccc(F)cc2)cc1)c1ccccc1	CSN deneddyl inh 105.0 (no result: Rtt109 Vps75)
CC1(C(=O)NCc2cccnc2)Cc2c(-c3cccc(C(F)(F)F)c3)ccnc2O1 (centres undefined)	none (no result: Rtt109 Vps75, TPT1 inh)
CN(CC1CCCN(CCc2ccc(Cl)cc2)C1)C(=O)c1ccco1 (centres undefined)	none
Cc1ccc(S(=O)(=O)N2CCN(C(=O)COC(=O)COc3ccccc3C(C)C)CC2)c(C)c1	none (no result: TPT1 inh)
CCN1CCN(S(=O)(=O)c2ccc(C(C)(C)C)cc2)CC1	none
CCOC(=O)/C(C#N)=N\Nc1cc(Cl)ccc1OC	HNF4A DNA FP 75
COc1ccccc1Cc1c(-c2ccc(C)cc2)nc2ccc(Br)cn12	CSN deneddyl inh 100 (no result: Rtt109 Vps75, TPT1 inh)
Cc1ccccc1C(=O)NCC(=O)OCC(=O)NC(C)C1CC2CCC1C2 (centres undefined)	none (no result: TPT1 inh)
Cc1[nH]c2ccccc2c1/C=N/Nc1ccc([N+](=O)[O-])cc1S(=O)(=O)Nc1ccc(Cl)cc1	CSN deneddyl inh 44, HNF4A DNA FP 94
C#CCOCCOCCOCCNc1nc(N2CCN(C(=O)CCCCCCCCCCNC(=O)[C@H](CCCCN)n3cc(C)nn3)CC2)nc(N2CCN(C(=O)CCCCCCCCCCNC(=O)[C@H](CCCCN)n3cc(CCCC(=O)O)nn3)CC2)n1	HNF4A DNA FP 37.8
O=[N+]([O-])c1cccc(/C=C/c2ccc3cccc(O)c3n2)c1	none
COc1cc(/C=C2/SC(=Nc3ccc(O)cc3)NC2=O)cc(OC)c1O	none
CCCCCC[N+](C)(C)CCSSCC[N+](C)(C)CCCCCC	none
Cc1ccc2c(c1C)NC(C(=O)O)C1CC=CC21 (centres undefined)	TPT1 inh 26.0
O=C1CSC(=S)N1N=Cc1c(O)ccc2ccccc12	HNF4A DNA FP 93 (no result: TPT1 inh)
Cc1ccc(F)c(CNC(=O)C2CCC(=O)N(CCCN3CCCC3=O)C2)c1F (centres undefined)	none
COc1ccc(CNC(=O)C2CCCN(S(=O)(=O)c3c(C)n[nH]c3C)C2)cc1 (centres undefined)	Rtt109 Vps75 67
O=Cc1ccc(N2N=C(c3ccccc3)CC2c2ccccc2)cc1 (centres undefined)	none
O=C(N/N=C/c1ccc(-c2cccc([N+](=O)[O-])c2)o1)[C@H]1C[C@@H]1c1ccccc1	none
CC(=O)Nc1c(I)c(C(=O)N[C@H]2C(O)O[C@H](CO)[C@@H](O)[C@@H]2O)c(I)c(N(C)C(C)=O)c1I (some centres undefined)	none
CCC(C)NC(=O)C1CCN(S(=O)(=O)c2cc([N+](=O)[O-])ccc2Cl)CC1 (centres undefined)	Rtt109 Vps75 54.1
COc1ccc(Cl)cc1-c1nc(SCC(=O)NC2CCCC2)n[nH]1	none (no result: TPT1 inh)
COc1ccccc1NC(=O)/C(C#N)=C/c1ccncc1	none
CCN1CCN(c2ccc(S(=O)(=O)N3CCCCC3)cc2NC(=O)c2sccc2C)CC1	none
CCN(C(=S)Nc1ccc(C(C)=O)cc1)C1CCCCC1	CSN deneddyl inh 48
CC1Sc2ccc(S(=O)(=O)N3CCC(C(=O)Nc4ccc(Cl)cc4)CC3)cc2NC1=O (centres undefined)	HNF4A DNA FP 41
CC(C)n1cc(/C=N/Nc2ccc(Cl)c(C(=O)O)c2)c2ccccc21	CSN deneddyl inh 39.6
Cc1ccc(NC(=O)C2CC(=O)N(c3ccc4c5c(cccc35)CC4)C2)cc1 (centres undefined)	CSN deneddyl inh 35
Cc1ccccc1NC(=O)CSc1ccsc1[N+](=O)[O-]	CSN deneddyl inh 35
O=C1NC[C@H](CC2CCCCC2)N(CCc2cc(C(F)(F)F)cc(C(F)(F)F)c2)C1=O	CSN deneddyl inh 48 (no result: Rtt109 Vps75, TPT1 inh)
CCN(CC)CCCNC(=O)C1CCC(CNS(=O)(=O)c2ccc(Cl)cc2)CC1 (centres undefined)	none
CCOC(=O)C1=C(C)N=c2sc(=Cc3ccc(OCC(=O)O)cc3)c(=O)n2C1c1ccc(SC)cc1 (centres undefined)	CSN deneddyl inh 38.4 (no result: Rtt109 Vps75, TPT1 inh)
